Test results published in ChEMBL document CHEMBL3396953, “Design, synthesis and biological evaluation of a class of bioisosteric oximes of the novel dual peroxisome proliferator-activated receptor α/γ ligand LT175” (Eur J Med Chem, 2015).
Calls of active or inactive are those of the source. No cut-off for these calls is given here.

What was measured:
Type in all cases: cell-based
[1] = target: T1, Peroxisome proliferator-activated receptor alpha (Homo sapiens, UniProt Q07869); experiment: Agonist activity at GAL4-DNA binding domain fused human PPARalpha ligand binding domain expressed in human HepG2 cells assessed as receptor transactivation incubated for 20 hrs by luciferase reporter gene assay
T1 sequence (Q07869 whole entry): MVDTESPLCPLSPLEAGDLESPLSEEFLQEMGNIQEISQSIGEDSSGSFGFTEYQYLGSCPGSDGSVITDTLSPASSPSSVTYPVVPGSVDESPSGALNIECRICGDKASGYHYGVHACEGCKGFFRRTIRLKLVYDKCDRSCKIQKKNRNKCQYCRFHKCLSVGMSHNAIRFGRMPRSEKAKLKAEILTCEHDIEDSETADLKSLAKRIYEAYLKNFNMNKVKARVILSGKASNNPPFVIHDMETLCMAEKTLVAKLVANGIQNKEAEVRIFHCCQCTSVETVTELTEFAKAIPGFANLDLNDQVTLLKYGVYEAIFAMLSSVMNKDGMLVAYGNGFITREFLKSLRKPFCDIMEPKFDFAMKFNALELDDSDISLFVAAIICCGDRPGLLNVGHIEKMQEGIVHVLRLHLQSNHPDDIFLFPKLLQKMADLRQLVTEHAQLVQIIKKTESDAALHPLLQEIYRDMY
In short: (§1)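 GAL4-PPARα-LBD chimera transiently expressed in HepG2 cells; 10⁵ cells/well seeded in triplicate, calcium-phosphate transfection after 24 h with GAL4-PPARα-LBD plasmid (30 ng), pGAL5TKpGL3 reporter (100 ng) and pCMVβgal (250 ng). Transfections repeated at least twice.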

[2] = target: T2, Peroxisome proliferator-activated receptor gamma (Homo sapiens, UniProt P37231); experiment: Agonist activity at GAL4-DNA binding domain fused human PPARgamma ligand binding domain expressed in human HepG2 cells assessed as receptor transactivation incubated for 20 hrs by luciferase reporter gene assay
T2 sequence (P37231 whole entry): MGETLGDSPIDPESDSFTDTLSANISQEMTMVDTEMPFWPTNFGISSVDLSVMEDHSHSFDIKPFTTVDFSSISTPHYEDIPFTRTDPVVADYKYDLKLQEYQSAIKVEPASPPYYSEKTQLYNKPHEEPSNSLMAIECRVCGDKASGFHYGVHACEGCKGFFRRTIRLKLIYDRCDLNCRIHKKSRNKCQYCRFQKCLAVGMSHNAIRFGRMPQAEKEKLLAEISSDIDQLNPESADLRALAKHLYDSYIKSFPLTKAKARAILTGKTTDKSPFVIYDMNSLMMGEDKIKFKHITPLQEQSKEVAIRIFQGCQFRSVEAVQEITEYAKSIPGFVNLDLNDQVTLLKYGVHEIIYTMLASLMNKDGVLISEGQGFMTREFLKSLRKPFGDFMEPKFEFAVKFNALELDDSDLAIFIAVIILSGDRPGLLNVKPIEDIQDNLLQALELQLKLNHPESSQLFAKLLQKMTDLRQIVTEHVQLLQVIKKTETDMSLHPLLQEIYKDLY

[3] = target: T3, Peroxisome proliferator-activated receptor alpha (Homo sapiens) (UniProt Q07869); experiment: Agonist activity at GAL4-DNA binding domain fused human PPARalpha ligand binding domain expressed in human HepG2 cells assessed as receptor transactivation incubated for 20 hrs by luciferase reporter gene assay relative to Wy-14,643
T3 sequence (whole entry): T1 sequence (Q07869 whole entry)
In short: as §1, with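 “ng). Efficacy expressed as percentage of maximum fold induction obtained with reference agonist Wy-14,643.” for “ng).”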

[4] = target: T4, PPAR alpha/gamma (Homo sapiens) (UniProt P37231+Q07869); experiment: Agonist activity at PPARalpha/PPARgamma in human […] cells assessed as increase in CD36 gene expression at 25 uM incubated for 1 day by quantitative PCR method relative to untreated control
In short: (§2)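 HepaRG cells grown two weeks in William's E medium with 10% FCS, insulin, glutamine and hydrocortisone, then two weeks more with 2% DMSO. Hepatocyte-like cells detached by mild trypsinization and seeded at 2.6 × 10⁴ cells/cm². After 24 h they were starved 16 h without DMSO/FCS, then exposed 24 h to ligand. Total RNA assayed by real-time qPCR; vehicle-treated control set to 1; duplicate samples; two-way ANOVA with Bonferroni.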

[5] = target: T4, PPAR alpha/gamma (Homo sapiens); experiment: Agonist activity at PPARalpha/PPARgamma in human […] cells assessed as increase in FABP1 gene expression at 25 uM incubated for 1 day by quantitative PCR method relative to untreated control; in short: as §2
[6] = target: T4, PPAR alpha/gamma (Homo sapiens); experiment: Agonist activity at PPARalpha/PPARgamma in human […] cells assessed as increase in CPT1A gene expression at 25 uM incubated for 1 day by quantitative PCR method relative to untreated control; in short: as §2
[7] = target: T4, PPAR alpha/gamma (Homo sapiens); experiment: Agonist activity at PPARalpha/PPARgamma in human […] cells assessed as increase in HMGCS2 gene expression at 25 uM incubated for 1 day by quantitative PCR method relative to untreated control; in short: as §2
[8] = target: T4, PPAR alpha/gamma (Homo sapiens); experiment: Agonist activity at PPARalpha/PPARgamma in human […] cells assessed as increase in FABP4 gene expression at 25 uM incubated for 1 day by quantitative PCR method relative to untreated control; in short: as §2
[9] = target: T4, PPAR alpha/gamma (Homo sapiens); experiment: Agonist activity at PPARalpha/PPARgamma in human […] cells assessed as increase in ANGPTL4 gene expression at 25 uM incubated for 1 day by quantitative PCR method relative to untreated control; in short: as §2

Structure (SMILES) | EC50 ([2]; read-out: EC50) | EC50 ([1]; read-out: EC50) | Emax [3] | also measured
CCCCCCCO/N=C/c1ccc(OC(Cc2ccccc2)C(=O)O)cc1 (racemic) |  |  |  | EC50 ([1]; hepg2): Not Active
O=C(O)C(Cc1ccccc1)Oc1ccc(/C=N/O)cc1 (racemic) | 43 µM | 7.75 µM | 91% | 
Cc1cccc(Nc2cc(Cl)nc(SCC(=O)O)n2)c1C [PIRINIXIC ACID] |  |  |  | EC50 ([2]; hepg2): Not Active
CC(C)O/N=C/c1ccc(OC(Cc2ccccc2)C(=O)O)cc1 (racemic) | 5.6 µM | 4.2 µM | 63% | 
CCCO/N=C(/c1ccccc1)c1ccc(OC(Cc2ccccc2)C(=O)O)cc1 (racemic) | 0.68 µM | 0.22 µM | 59% | 
CO/N=C/c1ccc(OC(Cc2ccccc2)C(=O)O)cc1 (racemic) | 12.8 µM | 7.8 µM | 101% | 
O=C(O)C(Cc1ccccc1)Oc1ccc(/C=N/OCc2ccccc2)cc1 (racemic) | 2.1 µM | 6.8 µM | 58% | 
O=C(O)C(Cc1ccccc1)Oc1ccc(/C=N/OCCCc2ccccc2)cc1 (racemic) | 1.25 µM | 1.4 µM | 24% | 
CC(C)CO/N=C/c1ccc(OC(Cc2ccccc2)C(=O)O)cc1 (racemic) | 4.5 µM | 3.8 µM | 52% | 
O=C(O)[C@H](Cc1ccccc1)Oc1ccc(-c2ccccc2)cc1 |  |  | 100% | 
O=C(O)C(Cc1ccccc1)Oc1ccc(/C=N/OCCc2ccccc2)cc1 (racemic) | 1.8 µM | 2.2 µM | 48% | 
CCCO/N=C/c1ccc(OC(Cc2ccccc2)C(=O)O)cc1 (racemic) | 7.9 µM | 7.3 µM | 96% | 
CCCCO/N=C/c1ccc(OC(Cc2ccccc2)C(=O)O)cc1 (racemic) | 3.65 µM | 3.9 µM | 68% | 
CCCO/N=C/c1ccc(O[C@@H](Cc2ccccc2)C(=O)O)cc1 | 3.8 µM | 3.8 µM | 91% | Activity [4]: Active; Activity [5]: Active; fold change (FC) [6]: 2; Activity [7]: Active; fold change (FC) [8]: 50; Activity [9]: Active
O=C(O)C(Cc1ccccc1)Oc1ccc(/C(=N/O)c2ccccc2)cc1 (racemic) | 12.4 µM | 1.2 µM | 78% | 
O=C(O)[C@H](Cc1ccccc1)Oc1ccc(/C=N/O)cc1 | 28 µM | 5.5 µM | 98% | 
CN(CCOc1ccc(CC2SC(=O)NC2=O)cc1)c1ccccn1 (stereo unspecified) [ROSIGLITAZONE] |  |  | inactive | EC50 ([1]; hepg2): Not Active
C/C(=N\O)c1ccc(OC(Cc2ccccc2)C(=O)O)cc1 (racemic) | 9.4 µM | 5.2 µM | 68% | 
CCCO/N=C(\c1ccccc1)c1ccc(OC(Cc2ccccc2)C(=O)O)cc1 (racemic) | 1 µM | 2.1 µM | 24% | 
